# Experimental data as given in ChEMBL document CHEMBL4680084, “New β-Lactam Derivatives Modulate Cell Adhesion and Signaling Mediated by RGD-Binding and Leukocyte Integrins” (J Med Chem, 2016).
# Numbered stars: 1 amine (or outer) side, 2 acyl side, 3 side chain; on linkers, the order of the positions; unused ones are H or OH. Square brackets hold non-standard residues; d marks the D form. Peptide text beside a SMILES is read from it. * marks the point of attachment. X1 = O=C(Cc1ccc(N[*:1])cc1)[*:2]; NH(2-Me-phenyl) = Cc1ccccc1N*; CO = O=C([*:1])[*:2]
# Tests used:
# SK-MEL-24 = assay: Toxicity in human SK-MEL-24 cells assessed as induction of cell necrosis and/or apoptosis incubated for 3 hrs by annexin V-PE and 7-AAD staining based by flow cytometry; details: sk-mel-24, 3 h
# In short: (§1)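 After 3 h incubation, cells resuspended in complete medium and stained with annexin V-PE/7-AAD reagent for 20 min at room temperature in the dark. Flow cytometry sorted cells into viable, early apoptotic and late apoptotic/necrotic populations.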
# MCF7 = assay: Toxicity in human MCF7 cells assessed as induction of cell necrosis and/or apoptosis incubated for 3 hrs by annexin V-PE and 7-AAD staining based by flow cytometry; details: mcf7, 3 h; in short: as §1
# HT-29 = assay: Toxicity in human HT-29 cells assessed as induction of cell necrosis and/or apoptosis incubated for 3 hrs by annexin V-PE and 7-AAD staining based by flow cytometry; details: ht-29, 3 h; in short: as §1
# K562 = assay: Toxicity in human K562 cells assessed as induction of cell necrosis and/or apoptosis incubated for 3 hrs by annexin V-PE and 7-AAD staining based by flow cytometry; details: k562, 3 h; in short: as §1
# HEL = assay: Toxicity in human HEL cells assessed as induction of cell necrosis and/or apoptosis incubated for 3 hrs by annexin V-PE and 7-AAD staining based by flow cytometry; in short: as §1
# Integrin alpha-V/beta-5 [1] = target: T1, Integrin alpha-V/beta-5 (Homo sapiens, UniProt P06756+P18084); assay: Antagonist activity at alphaVbeta5 in human MCF7 cells assessed as reduction in cell adhesion to fibrinogen pre-incubated for 30 mins before fibrinogen and further incubated for 1 hr by nitrophenyl-N-acetyl-beta-D-glucosaminide substrate based chromogenic assay
# In short: (§2)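 Compound or methanol vehicle pre-incubated with cells for 30 min at room temperature. Cells then plated on wells coated overnight at 4 °C with fibronectin 10 µg/mL (SK-MEL-24, K562, HT-29) or fibrinogen 10 µg/mL (MCF7, HEL). Seeding was 50,000 cells/well, or 100000 for HEL. Adhesion ran 1 h at room temperature. Wells washed with 1% BSA/PBS. Quadruplicate, at least three repeats.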
# Integrin alpha-V/beta-6 [2] = target: T2, Integrin alpha-V/beta-6 (Homo sapiens, UniProt P06756+P18564); assay: Agonist activity at alphaVbeta6 in human HT-29 cells assessed as increase in cell adhesion to fibronectin pre-incubated for 30 mins before fibronectin and further incubated for 1 hr by nitrophenyl-N-acetyl-beta-D-glucosaminide substrate based chromogenic assay
# In short: (§3)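 Compound or methanol vehicle pre-incubated with cells for 30 min at room temperature. Cells then plated on wells coated overnight at 4 °C with fibronectin 10 µg/mL (SK-MEL-24, K562, HT-29) or fibrinogen 10 µg/mL (MCF7, HEL). Seeding was 50,000 cells/well, or 100000 for HEL. Adhesion ran 1 h at room temperature. Wells washed with 1% BSA/PBS. Adherent cells read by hexosaminidase substrate, absorbance 405 nm. Quadruplicate, at least three repeats.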
# Integrin alpha-V/beta-6 [3] = target: T2, Integrin alpha-V/beta-6; assay: Antagonist activity at alphaVbeta6 in human HT-29 cells assessed as reduction in cell adhesion to fibronectin pre-incubated for 30 mins before fibronectin and further incubated for 1 hr by nitrophenyl-N-acetyl-beta-D-glucosaminide substrate based chromogenic assay; in short: as §2
# Integrin alpha-5/beta-1 [4] = target: T3, Integrin alpha-5/beta-1 (Homo sapiens, UniProt P05556+P08648); assay: Agonist activity at alpha5beta1 in human K562 cells assessed as increase in cell adhesion to fibronectin pre-incubated for 30 mins before fibronectin and further incubated for 1 hr by nitrophenyl-N-acetyl-beta-D-glucosaminide substrate based chromogenic assay; in short: as §3
# Integrin alpha-5/beta-1 [5] = target: T3, Integrin alpha-5/beta-1; assay: Antagonist activity at alpha5beta1 in human K562 cells assessed as reduction in cell adhesion to fibronectin pre-incubated for 30 mins before fibronectin and further incubated for 1 hr by nitrophenyl-N-acetyl-beta-D-glucosaminide substrate based chromogenic assay; in short: as §3
# [6] = target: T4, Integrin alpha-IIb/beta-3 (Homo sapiens, UniProt P05106+P08514); assay: Agonist activity at alpha2bbeta3 in human HEL cells assessed as increase in cell adhesion to fibrinogen pre-incubated for 30 mins before fibrinogen and further incubated for 1 hr by nitrophenyl-N-acetyl-beta-D-glucosaminide substrate based chromogenic assay; in short: as §2
# [7] = target: T4, Integrin alpha-IIb/beta-3; assay: Antagonist activity at alpha2bbeta3 in human HEL cells assessed as reduction in cell adhesion to fibrinogen pre-incubated for 30 mins before fibrinogen and further incubated for 1 hr by nitrophenyl-N-acetyl-beta-D-glucosaminide substrate based chromogenic assay; in short: as §2
# Integrin alpha-V/beta-3 [8] = target: T5, Integrin alpha-V/beta-3 (Homo sapiens, UniProt P05106+P06756); assay: Antagonist activity at alphaVbeta3 in human SK-MEL-24 cells assessed as reduction in cell adhesion to fibronectin pre-incubated for 30 mins before fibronectin and further incubated for 1 hr by nitrophenyl-N-acetyl-beta-D-glucosaminide substrate based chromogenic assay; in short: as §2
# Integrin alpha-V/beta-3 [9] = target: T5, Integrin alpha-V/beta-3; assay: Agonist activity at alphaVbeta3 in human SK-MEL-24 cells assessed as increase in cell adhesion to fibronectin pre-incubated for 30 mins before fibronectin and further incubated for 1 hr by nitrophenyl-N-acetyl-beta-D-glucosaminide substrate based chromogenic assay; in short: as §3
# Integrin alpha-V/beta-5 [10] = target: T1, Integrin alpha-V/beta-5; assay: Agonist activity at alphaVbeta5 in human MCF7 cells assessed as increase in cell adhesion to fibrinogen pre-incubated for 30 mins before fibrinogen and further incubated for 1 hr by nitrophenyl-N-acetyl-beta-D-glucosaminide substrate based chromogenic assay; in short: as §3
# Integrin alpha-4/beta-1 [11] = target: T6, Integrin alpha-4/beta-1 (Homo sapiens, UniProt P05556+P13612); assay: Agonist activity at alpha4beta1 in human Jurkat E6.1 cells assessed as increase in cell adhesion to VCAM1 pre-incubated for 30 mins before VCAM1 and further incubated for 30 mins by […]; type: cell-based
# In short: (§4)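 Jurkat E6.1 cells labelled with CellTracker green CMFDA (12.5 µM, 30 min, 37 °C), washed, then pre-incubated 30 min at 37 °C with compound or methanol. Plated at 500,000/well on VCAM-1 (α4β1) or ICAM-1 (αLβ2) coated wells (5 µg/mL) for 30 min at 37 °C. Cells lysed in 0.5% Triton X-100; fluorescence read Ex485/Em535. Quadruplicate, at least three repeats.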
# Integrin alpha-4/beta-1 [12] = target: T6, Integrin alpha-4/beta-1; assay: Antagonist activity at alpha4beta1 in human Jurkat E6.1 cells assessed as reduction in cell adhesion to VCAM1 pre-incubated for 30 mins before VCAM1 and further incubated for 30 mins by […]; type: cell-based
# [13] = target: T7, Integrin alpha-L/beta-2 (LFA-1) (Homo sapiens, UniProt P05107+P20701); assay: Agonist activity at alphaLbeta2 in human Jurkat E6.1 cells assessed as increase in cell adhesion to ICAM1 pre-incubated for 30 mins before ICAM1 and further incubated for 30 mins by […]; type: cell-based; in short: as §4
# [14] = target: T7, Integrin alpha-L/beta-2 (LFA-1); assay: Antagonist activity at alphaLbeta2 in human Jurkat E6.1 cells assessed as reduction in cell adhesion to ICAM1 pre-incubated for 30 mins before ICAM1 and further incubated for 30 mins by […]; type: cell-based; in short: as §4
# [15] = target: T4, Integrin alpha-IIb/beta-3; assay: Inhibition of fibrinogen binding to alpha2bbeta3 isolated from human HEL cells incubated for 1 hr by […] competitive solid-phase binding assay
# Integrin alpha-5/beta-1 [16] = target: T3, Integrin alpha-5/beta-1; assay: Inhibition of fibronectin binding to alpha5beta1 isolated from human K562 cells incubated for 1 hr by […] competitive solid-phase binding assay; type: tissue-based
# In short: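 Plates coated overnight at 4 °C in carbonate buffer pH 9.6 with fibronectin 0.5 µg/mL (αvβ3, αvβ6, α5β1), fibrinogen 10 µg/mL (αIIbβ3, αvβ5) or ICAM-1 (αLβ2). Blocked 1 h in buffer containing Ca/Mg/Mn 1 mM each and 1% BSA. Purified integrin (3–10 µg/mL) incubated with compound (10⁻⁴–10⁻¹⁰ M) 1 h at room temperature. Bound integrin detected with primary antibody then AlexaFluor488 secondary, Ex485/Em535. Duplicate, at least three repeats.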
# Integrin alpha-V/beta-3 [17] = target: T5, Integrin alpha-V/beta-3; assay: Inhibition of fibronectin binding to human recombinant alphaVbeta3 expressed in HEK293 cells incubated for 1 hr by […] competitive solid-phase binding assay; type: cell-based
# Integrin alpha-V/beta-5 [18] = target: T1, Integrin alpha-V/beta-5; assay: Inhibition of fibrinogen binding to alphaVbeta5 isolated form human mCf7 cells incubated for 1 hr by […] competitive solid-phase binding assay
# Integrin alpha-V/beta-6 [19] = target: T2, Integrin alpha-V/beta-6; assay: Inhibition of fibronectin binding to alphaVbeta6 isolated form human HT-29 cells incubated for 1 hr by […] competitive solid-phase binding assay; type: tissue-based
# Integrin alpha-4/beta-1 [20] = target: T6, Integrin alpha-4/beta-1; assay: Inhibition of fibronectin binding to […] isolated from human Jurkat E6.1 cells incubated for 1 hr by scintillation-proximity assay based competitive solid-phase binding assay; type: tissue-based
Molecule,Activity (SK-MEL-24),Activity (MCF7),Activity (HT-29),Activity (K562),Activity (HEL),IC50 (Integrin alpha-V/beta-5 [1]),EC50 (Integrin alpha-V/beta-6 [2]),IC50 (Integrin alpha-V/beta-6 [3]),IC50 (Integrin alpha-5/beta-1 [5]),EC50 [6],IC50 [7],IC50 (Integrin alpha-V/beta-3 [8]),EC50 (Integrin alpha-V/beta-3 [9]),EC50 (Integrin alpha-V/beta-5 [10]),EC50 (Integrin alpha-4/beta-1 [11]),IC50 (Integrin alpha-4/beta-1 [12]),EC50 [13],IC50 [14],further results
CC(C)[C@@H]1NC(=O)[C@@H](Cc2ccccc2)NC(=O)[C@H](CC(=O)O)NC(=O)CNC(=O)[C@H](CCCN=C(N)N)NC1=O [CYCLORGDFV],Non-Toxic,Non-Toxic,Non-Toxic,Non-Toxic,Non-Toxic,,,,,,,,,,,,,,
Ac-DRLDS-OH,Non-Toxic,Non-Toxic,Non-Toxic,Non-Toxic,Non-Toxic,2.28 µM,> 5 µM,> 5 µM,> 5 µM,> 5 µM,> 5 µM,,,,,,,,EC50 (Integrin alpha-5/beta-1 [4]): > 5 µM
H-GRGDTP-OH,Non-Toxic,Non-Toxic,Non-Toxic,Non-Toxic,Non-Toxic,0.0342 µM,> 5 µM,> 5 µM,0.00062 µM,> 5 µM,> 5 µM,0.925 µM,,,,,,,
Nc1ccc(CNC(=O)N2C(=O)CC2CC(=O)NCCC(=O)O)cc1.O=C(O)C(F)(F)F (stereo not drawn),Non-Toxic,Non-Toxic,Non-Toxic,Non-Toxic,Non-Toxic,> 5 µM,> 5 µM,> 5 µM,1.05 µM,> 5 µM,> 5 µM,> 5 µM,> 5 µM,> 5 µM,> 5 µM,> 5 µM,> 5 µM,> 5 µM,
O=C(O)CC1CC(=O)N1 (stereo not drawn),Non-Toxic,Non-Toxic,Non-Toxic,Non-Toxic,Non-Toxic,,> 5 µM,> 5 µM,,0.311 µM,,0.0409 µM,,0.376 µM,> 5 µM,> 5 µM,,1.63 µM,IC50 [15]: 0.265 µM; IC50 (Integrin alpha-5/beta-1 [16]): > 1 µM; EC50 (Integrin alpha-5/beta-1 [4]): 1.03 µM; IC50 (Integrin alpha-V/beta-3 [17]): 0.0019 µM; IC50 (Integrin alpha-V/beta-5 [18]): 0.0024 µM; IC50 (Integrin alpha-V/beta-6 [19]): > 1 µM; IC50 (Integrin alpha-4/beta-1 [20]): > 1 µM
Cc1ccccc1NC(=O)Nc1ccc(CC(=O)N[C@@H](CC(C)C)C(=O)N[C@@H](CC(=O)O)C(=O)N[C@H](C(=O)N2CCC[C@H]2C(=O)O)C(C)C)cc1 ({NH(2-Me-phenyl)-CO}-[X1]LDVP-OH),Non-Toxic,Non-Toxic,Non-Toxic,Non-Toxic,Non-Toxic,,,,,,,,,,,,,0.00084 µM,
CCCCS(=O)(=O)N[C@@H](Cc1ccc(OCCCCC2CCNCC2)cc1)C(=O)O [TIROFIBAN],Non-Toxic,Non-Toxic,Non-Toxic,Non-Toxic,Non-Toxic,,,,,,,,,,,,,,
NCc1ccc(NC(=O)N2C(=O)C[C@H]2C(=O)O)cc1.O=C(O)C(F)(F)F,Non-Toxic,Non-Toxic,Non-Toxic,Non-Toxic,Non-Toxic,> 5 µM,> 5 µM,> 5 µM,,> 5 µM,> 5 µM,> 5 µM,> 5 µM,> 5 µM,> 5 µM,> 5 µM,> 5 µM,> 5 µM,
O=C(O)CC1CC(=O)N1C(=O)NCc1ccccc1 (stereo not drawn),Non-Toxic,Non-Toxic,Non-Toxic,Non-Toxic,Non-Toxic,> 5 µM,> 5 µM,> 5 µM,0.417 µM,> 5 µM,> 5 µM,> 5 µM,> 5 µM,> 5 µM,> 5 µM,> 5 µM,> 5 µM,> 5 µM,
